Experimental data of several laboratories.
Each line is one published result; the experiments were not run side by side.
Target: Adenosine receptor A2a (ADORA2A, Homo sapiens, UniProt P29274)

SMILES	effect on	method	tested at	setting	inhibition [%]
C=CN1CCCn2c1nc1c2c(=O)n(C)c(=O)n1C	ligand displacement	radioligand	10 µM	cell membranes	29
Ic1cccc2cnccc12	ligand displacement	radioligand	10 µM	–	8
O=C(c1ccc(F)cc1)N(Cc1ccccc1)C1CCCCC1	cell-free assay	–	10 µM	–	5
c1ccc(N2CCN(CCc3ccc4oc(-c5ccco5)nc4c3)CC2)cc1	ligand displacement	radioligand	10 µM	cell membranes	3
O=C1N=C(N2CCCCN2)S/C1=C\c1ccc(F)cc1O	ligand displacement	radioligand	10 µM	–	10
O=C(Nc1ccc(S(=O)(=O)N2CCC(Cl)CC2)cc1)c1ccc([N+](=O)[O-])o1	ligand displacement	radioligand	10 µM	–	8
COc1cc(NC(C)=O)c(Cl)cc1C(=O)Nc1nccs1	cell-free assay	–	10 µM	–	39.7
c1coc(-c2nc3ccc(CN4CCCCC4)cc3o2)c1	ligand displacement	radioligand	10 µM	cell membranes	5
CCN(Cc1ccccc1C(F)(F)F)C(=O)C1CCN(S(=O)(=O)c2ccc3[nH]ncc3c2)CC1	ligand displacement	radioligand	10 µM	–	3
Nc1nc[nH]c(=O)c1Cl	ligand displacement	radioligand	30 µM	cell membranes	23
CC(C)(C)OC(=O)N1CCN(CC(=O)Nc2ccc3oc(-c4ccco4)nc3c2)CC1	ligand displacement	radioligand	10 µM	cell membranes	25
C#CCNc1nc(Cl)nc2c1ncn2[C@H]1[C@H](O)[C@H](O)[C@]2(C(=O)NC)C[C@H]12	ligand displacement	radioligand	10 µM	cell membranes	23
